Measured values reported in ChEMBL document CHEMBL1138454, “Synthesis and SAR of tolylamine 5-HT6 antagonists” (Bioorg Med Chem Lett, 2009).
The source made the active and inactive calls. The rule behind the calls is not given here.

Columns and labels:
Rattus norvegicus [1] = assay: Reversal of natural forgetting activity in rat assessed as novel object recognition at 3 mg/kg, ip after 24 hrs; format: functional, organism-based; set-up: dose 3 mg/kg
[2] = Volume of distribution at steady state in rat; format: ADME, organism-based; conditions: in vivo, read-out: Vdss
[3] = Ratio of drug level in rat brain to plasma; conditions: brain and plasma
Rattus norvegicus [4] = assay: Reversal of natural forgetting activity in rat assessed as familiar object recognition at 3 mg/kg, ip after 24 hrs; format: functional, organism-based; set-up: dose 3 mg/kg
[5] = Bioavailability in rat; format: ADME, organism-based; conditions: in vivo
[6] = target: 5-hydroxytryptamine receptor 6 (Rattus norvegicus) (UniProt P31388); assay: Agonist activity at rat recombinant 5HT6 receptor assessed as increase in 5-HT-stimulated cAMP level at 10 uM by ELISA; format: functional
Chain of 5-hydroxytryptamine receptor 6 (Rattus norvegicus) (P31388 whole entry): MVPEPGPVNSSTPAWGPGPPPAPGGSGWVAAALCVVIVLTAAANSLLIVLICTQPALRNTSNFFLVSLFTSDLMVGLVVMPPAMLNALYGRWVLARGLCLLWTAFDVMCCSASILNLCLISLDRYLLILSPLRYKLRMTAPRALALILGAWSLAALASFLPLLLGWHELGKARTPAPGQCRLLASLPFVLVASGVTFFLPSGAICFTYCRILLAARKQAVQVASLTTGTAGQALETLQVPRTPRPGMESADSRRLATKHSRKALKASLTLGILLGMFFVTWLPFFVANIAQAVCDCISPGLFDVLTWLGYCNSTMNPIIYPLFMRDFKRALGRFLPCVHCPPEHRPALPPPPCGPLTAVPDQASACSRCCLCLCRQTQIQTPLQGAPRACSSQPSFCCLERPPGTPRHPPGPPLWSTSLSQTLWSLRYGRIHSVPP
In short: (§1)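 cAMP accumulation measured by ELISA in cells expressing recombinant rat 5-HT6 receptor. Compound tested alone, without 5-HT, at 1, 3 and 10 µM to look for stimulation. 5-HT used as the stimulating reference.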

[7] = target: T1, 5-hydroxytryptamine receptor 1A (Homo sapiens, UniProt P08908); assay: Binding affinity to 5HT1A receptor
T1 sequence (P08908 whole entry): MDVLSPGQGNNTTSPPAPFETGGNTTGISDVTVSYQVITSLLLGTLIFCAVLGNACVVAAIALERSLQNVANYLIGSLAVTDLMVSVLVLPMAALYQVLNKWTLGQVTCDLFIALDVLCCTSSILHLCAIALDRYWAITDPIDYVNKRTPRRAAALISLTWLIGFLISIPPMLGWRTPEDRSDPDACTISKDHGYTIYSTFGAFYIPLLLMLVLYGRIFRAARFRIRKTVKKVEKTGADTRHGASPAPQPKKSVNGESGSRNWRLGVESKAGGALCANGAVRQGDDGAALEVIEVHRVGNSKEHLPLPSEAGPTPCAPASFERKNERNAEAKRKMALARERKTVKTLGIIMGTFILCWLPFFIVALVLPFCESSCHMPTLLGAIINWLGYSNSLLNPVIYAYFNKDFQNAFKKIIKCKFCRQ

[8] = target: 5-hydroxytryptamine receptor 6 (Rattus norvegicus) (UniProt P31388); assay: Agonist activity at rat recombinant 5HT6 receptor assessed as increase in 5-HT-stimulated cAMP level at 3 uM by ELISA; format: functional; in short: as §1
[9] = Clearance in rat; format: ADME, organism-based; conditions: in vivo
[10] = target: T2, 5-hydroxytryptamine receptor 2C (Homo sapiens, UniProt P28335); assay: Binding affinity to 5HT2C receptor
T2 sequence (P28335 whole entry): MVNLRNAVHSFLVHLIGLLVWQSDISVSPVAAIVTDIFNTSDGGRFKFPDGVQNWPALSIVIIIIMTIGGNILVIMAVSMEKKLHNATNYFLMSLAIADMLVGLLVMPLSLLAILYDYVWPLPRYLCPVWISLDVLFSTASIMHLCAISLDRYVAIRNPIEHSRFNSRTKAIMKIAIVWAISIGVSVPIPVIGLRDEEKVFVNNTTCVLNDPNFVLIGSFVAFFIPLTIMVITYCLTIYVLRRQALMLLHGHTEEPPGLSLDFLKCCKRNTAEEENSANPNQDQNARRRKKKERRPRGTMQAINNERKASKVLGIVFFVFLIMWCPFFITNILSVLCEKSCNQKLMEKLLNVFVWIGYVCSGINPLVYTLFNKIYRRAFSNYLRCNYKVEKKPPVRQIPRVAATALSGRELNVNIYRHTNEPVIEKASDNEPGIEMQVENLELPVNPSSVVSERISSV

[11] = target: 5-hydroxytryptamine receptor 6 (Rattus norvegicus) (UniProt P31388); assay: Agonist activity at rat recombinant 5HT6 receptor assessed as increase in 5-HT-stimulated cAMP level at 1 uM by ELISA; format: functional; in short: as §1
[12] = target: 5-hydroxytryptamine receptor 6 (Rattus norvegicus) (UniProt P31388); assay: Antagonist activity at rat recombinant 5HT6 receptor assessed as inhibition of 5-HT-stimulated cAMP level by ELISA; format: functional
In short: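 Cells expressing recombinant rat 5-HT6 receptor were stimulated with 5-HT. Inhibition of the 5-HT-stimulated cAMP accumulation was read by ELISA and expressed as a Kb.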

Rattus norvegicus [13] = assay: Reversal of natural forgetting activity in rat assessed as familiar object recognition at 10 mg/kg, ip after 24 hrs; format: functional, organism-based; set-up: dose 10 mg/kg
[14] = Half life in po dosed rat plasma; format: ADME, organism-based
In short: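 Rat pharmacokinetics; plasma half-life derived from the PO dosing arm.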

Rattus norvegicus [15] = assay: Reversal of natural forgetting activity in rat assessed as novel object recognition at 10 mg/kg, ip after 24 hrs; format: functional, organism-based; set-up: dose 10 mg/kg
[16] = target: 5-hydroxytryptamine receptor 2A (Homo sapiens, UniProt P28223); assay: Binding affinity to 5HT2A receptor
Chain of 5-hydroxytryptamine receptor 2A (P28223 whole entry): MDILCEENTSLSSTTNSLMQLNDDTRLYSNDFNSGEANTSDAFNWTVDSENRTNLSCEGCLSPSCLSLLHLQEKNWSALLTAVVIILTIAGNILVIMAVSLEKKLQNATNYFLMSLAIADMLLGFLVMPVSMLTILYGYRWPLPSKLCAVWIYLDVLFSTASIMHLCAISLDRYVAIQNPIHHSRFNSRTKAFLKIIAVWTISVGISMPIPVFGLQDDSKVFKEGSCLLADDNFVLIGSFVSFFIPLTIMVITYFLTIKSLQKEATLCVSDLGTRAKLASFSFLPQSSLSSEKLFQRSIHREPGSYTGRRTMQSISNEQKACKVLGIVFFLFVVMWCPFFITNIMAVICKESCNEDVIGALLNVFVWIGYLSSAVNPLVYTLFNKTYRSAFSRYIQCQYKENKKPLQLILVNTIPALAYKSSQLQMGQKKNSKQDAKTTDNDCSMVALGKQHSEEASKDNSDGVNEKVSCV

Cc1c(O[C@@H](C)c2cccc(F)c2)cccc1C1CCNCC1
Activity (Rattus norvegicus [1]): Active
Vd [2]: 12 L/kg
Kp [3]: 23
Activity (Rattus norvegicus [4]): Active
bioavailability [5]: 90%
Activity [6]: inactive
IC50 [7]: > 1 µM
Activity [8]: inactive
clearance [9]: 66 mL/min/kg
IC50 [10]: > 1 µM
Activity [11]: inactive
Kb [12]: 0.153 µM
Activity (Rattus norvegicus [13]): Active
half-life [14]: 5.9 h
Activity (Rattus norvegicus [15]): Active
IC50 [16]: > 1 µM
